Experimental data reported in ChEMBL document CHEMBL2069246, “Oxadiazoles in medicinal chemistry” (J Med Chem, 2012).

Columns and labels:
[1] = Dissociation constant, pKa of the compound; assay type: physicochemical
[2] = Lipophilicity, log D of the compound at pH 7.4; assay type: physicochemical; conditions: buffer
Cytochrome P450 3A4 [3] = biological target: T1, Cytochrome P450 3A4 (Homo sapiens, UniProt P08684); test: Activity of human recombinant CYP3A4 assessed as enzyme contribution towards compound metabolism at 37 degC; assay type: ADME; parameters: concentration or dose not given beside the values
T1 sequence (P08684 whole entry, canonical isoform): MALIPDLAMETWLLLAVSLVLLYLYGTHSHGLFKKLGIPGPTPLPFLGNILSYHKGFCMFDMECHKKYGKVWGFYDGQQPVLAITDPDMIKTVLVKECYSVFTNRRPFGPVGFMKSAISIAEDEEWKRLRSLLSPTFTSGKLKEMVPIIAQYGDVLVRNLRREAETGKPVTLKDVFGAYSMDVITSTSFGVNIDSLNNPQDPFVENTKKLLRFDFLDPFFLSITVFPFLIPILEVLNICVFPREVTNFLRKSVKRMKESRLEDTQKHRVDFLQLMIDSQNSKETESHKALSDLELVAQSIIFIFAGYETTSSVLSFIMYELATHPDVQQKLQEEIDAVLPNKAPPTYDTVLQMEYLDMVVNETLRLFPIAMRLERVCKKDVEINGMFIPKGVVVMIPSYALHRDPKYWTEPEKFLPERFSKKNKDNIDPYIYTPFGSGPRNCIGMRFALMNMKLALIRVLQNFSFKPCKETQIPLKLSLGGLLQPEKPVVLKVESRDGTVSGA
Procedure, shortened: (§1)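 CYP reaction phenotyping with human recombinant P450 isoforms at 37 °C. Each isoform's share of compound metabolism is given as percent contribution relative to the other isoforms in the test.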

[4] = Intrinsic clearance in human liver microsomes at 1 mg/ml; assay type: ADME, Microsome; conditions: read-out: CLH
Procedure, shortened: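 Compound incubated 45 min at 37 °C with human liver microsomes at 1 mg/mL. CLint is taken from the rate of parent disappearance.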

CYP2C19 = CYP2C19 (Homo sapiens, UniProt P33261); test: Time dependent inhibition of human recombinant CYP2C19 coexpressed in Escherichia coli at 50 uM using mephenytoin as probe; assay type: ADME
Sequence of CYP2C19 (P33261 whole entry): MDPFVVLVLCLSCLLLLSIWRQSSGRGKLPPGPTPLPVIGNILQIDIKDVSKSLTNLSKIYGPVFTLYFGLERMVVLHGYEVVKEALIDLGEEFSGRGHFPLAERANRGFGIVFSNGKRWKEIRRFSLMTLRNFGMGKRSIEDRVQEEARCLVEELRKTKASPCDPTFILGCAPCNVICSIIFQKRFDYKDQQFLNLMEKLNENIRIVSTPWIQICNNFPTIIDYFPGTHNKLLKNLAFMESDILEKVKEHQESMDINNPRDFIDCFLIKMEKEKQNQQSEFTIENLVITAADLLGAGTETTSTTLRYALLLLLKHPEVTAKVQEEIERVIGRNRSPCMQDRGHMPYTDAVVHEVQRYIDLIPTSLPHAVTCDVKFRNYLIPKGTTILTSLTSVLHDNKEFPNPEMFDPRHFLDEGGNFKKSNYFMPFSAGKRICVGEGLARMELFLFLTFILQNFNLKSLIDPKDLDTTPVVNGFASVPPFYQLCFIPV
Procedure, shortened: (§2)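 Time-dependent inhibition of human recombinant P450s. Compound is preincubated 30 min at 37 °C with and without NADPH, then percent inhibition is read. Run at 10 and 50 μM, with the 50 μM value reported.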

Cytochrome P450 2C9 [5] = biological target: T2, Cytochrome P450 2C9 (Homo sapiens, UniProt P11712); test: Inhibition of human recombinant CYP2C9 coexpressed in Escherichia coli; assay type: ADME
T2 sequence (P11712 whole entry, canonical isoform): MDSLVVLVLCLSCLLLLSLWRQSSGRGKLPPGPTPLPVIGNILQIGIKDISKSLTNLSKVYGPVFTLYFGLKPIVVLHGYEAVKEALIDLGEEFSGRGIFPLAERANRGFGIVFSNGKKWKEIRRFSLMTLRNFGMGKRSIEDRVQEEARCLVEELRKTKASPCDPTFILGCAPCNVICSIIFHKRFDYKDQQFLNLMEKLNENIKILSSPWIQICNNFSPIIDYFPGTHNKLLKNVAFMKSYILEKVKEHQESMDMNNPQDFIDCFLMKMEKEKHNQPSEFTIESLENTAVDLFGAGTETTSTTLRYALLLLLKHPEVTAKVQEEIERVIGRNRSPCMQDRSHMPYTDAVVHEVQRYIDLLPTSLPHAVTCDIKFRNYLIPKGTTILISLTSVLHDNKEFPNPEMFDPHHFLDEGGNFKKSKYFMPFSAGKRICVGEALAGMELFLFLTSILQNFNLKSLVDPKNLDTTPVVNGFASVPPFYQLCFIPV
Procedure, shortened: (§3)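 Human recombinant cytochrome P450s at 37 °C. Read-out is inhibition of metabolic degradation of each isoform's substrate. Percent inhibition is measured at five test concentrations and converted to IC50.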

Cytochrome P450 2C8 [6] = biological target: T3, Cytochrome P450 2C8 (Homo sapiens, UniProt P10632); test: Inhibition of human recombinant CYP2C8 coexpressed in Escherichia coli; assay type: ADME; procedure, shortened: as §3
T3 sequence (P10632 whole entry): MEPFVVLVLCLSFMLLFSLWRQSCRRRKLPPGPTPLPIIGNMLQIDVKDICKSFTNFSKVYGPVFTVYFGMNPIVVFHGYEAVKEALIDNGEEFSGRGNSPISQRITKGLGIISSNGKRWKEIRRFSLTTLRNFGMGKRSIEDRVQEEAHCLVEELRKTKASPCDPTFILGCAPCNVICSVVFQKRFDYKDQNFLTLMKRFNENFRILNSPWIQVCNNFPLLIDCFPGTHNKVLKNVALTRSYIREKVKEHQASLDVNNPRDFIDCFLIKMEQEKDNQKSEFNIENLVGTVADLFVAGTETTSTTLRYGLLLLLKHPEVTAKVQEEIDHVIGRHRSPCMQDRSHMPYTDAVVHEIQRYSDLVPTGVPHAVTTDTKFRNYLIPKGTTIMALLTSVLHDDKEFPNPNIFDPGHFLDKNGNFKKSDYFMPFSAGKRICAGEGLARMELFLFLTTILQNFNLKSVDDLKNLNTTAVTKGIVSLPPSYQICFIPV

Cytochrome P450 2C19 [7] = biological target: T4, Cytochrome P450 2C19 (Homo sapiens, UniProt P33261); test: Activity of human recombinant CYP2C19 assessed as enzyme contribution towards compound metabolism at 37 degC; assay type: ADME; procedure, shortened: as §1
T4 sequence (P33261 whole entry): as the sequence (P33261 whole entry) above

Cytochrome P450 1A2 [8] = biological target: T5, Cytochrome P450 1A2 (Homo sapiens, UniProt P05177); test: Activity of human recombinant CYP1A2 assessed as enzyme contribution towards compound metabolism at 37 degC; assay type: ADME; procedure, shortened: as §1
T5 sequence (P05177 whole entry): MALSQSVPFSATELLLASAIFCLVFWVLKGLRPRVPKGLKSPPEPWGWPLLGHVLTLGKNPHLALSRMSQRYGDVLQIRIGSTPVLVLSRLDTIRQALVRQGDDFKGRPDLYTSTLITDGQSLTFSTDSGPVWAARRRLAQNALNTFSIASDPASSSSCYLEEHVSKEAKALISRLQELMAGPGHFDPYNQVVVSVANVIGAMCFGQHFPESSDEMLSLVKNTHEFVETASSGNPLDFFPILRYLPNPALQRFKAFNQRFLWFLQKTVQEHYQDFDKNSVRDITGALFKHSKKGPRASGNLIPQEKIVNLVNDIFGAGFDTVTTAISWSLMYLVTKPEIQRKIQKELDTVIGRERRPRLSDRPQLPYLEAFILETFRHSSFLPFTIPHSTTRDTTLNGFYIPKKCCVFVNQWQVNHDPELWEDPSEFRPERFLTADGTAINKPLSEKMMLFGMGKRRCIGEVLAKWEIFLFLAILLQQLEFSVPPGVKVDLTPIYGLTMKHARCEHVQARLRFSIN

Cytochrome P450 2C8 [9] = biological target: T3, Cytochrome P450 2C8; test: Activity of human recombinant CYP2C8 assessed as enzyme contribution towards compound metabolism at 37 degC; assay type: ADME; procedure, shortened: as §1
Cytochrome P450 2C9 [10] = biological target: T2, Cytochrome P450 2C9; test: Activity of human recombinant CYP2C9 assessed as enzyme contribution towards compound metabolism at 37 degC; assay type: ADME; procedure, shortened: as §1
CYP3A4 = CYP3A4 (Homo sapiens, UniProt P08684); test: Time dependent inhibition of human recombinant CYP3A4 coexpressed in Escherichia coli at 50 uM using midazolam as probe; assay type: ADME; procedure, shortened: as §2
Sequence of CYP3A4 (P08684 whole entry): as the sequence (P08684 whole entry, canonical isoform) above

Cytochrome P450 1A2 [11] = biological target: T5, Cytochrome P450 1A2; test: Inhibition of human recombinant CYP1A2 coexpressed in Escherichia coli using phenacetin as probe; assay type: ADME; procedure, shortened: as §3
CYP2C8 = biological target: T6, CYP2C8 (Homo sapiens, UniProt P10632); test: Time dependent inhibition of human recombinant CYP2C8 coexpressed in Escherichia coli at 50 uM using amodiaquine as probe; assay type: ADME; procedure, shortened: as §2
T6 sequence (P10632 whole entry): T3 sequence (P10632 whole entry)

Cytochrome P450 2D6 [12] = biological target: T7, Cytochrome P450 2D6 (Homo sapiens, UniProt P10635); test: Activity of human recombinant CYP2D6 assessed as enzyme contribution towards compound metabolism at 37 degC; assay type: ADME; procedure, shortened: as §1
T7 sequence (P10635 whole entry): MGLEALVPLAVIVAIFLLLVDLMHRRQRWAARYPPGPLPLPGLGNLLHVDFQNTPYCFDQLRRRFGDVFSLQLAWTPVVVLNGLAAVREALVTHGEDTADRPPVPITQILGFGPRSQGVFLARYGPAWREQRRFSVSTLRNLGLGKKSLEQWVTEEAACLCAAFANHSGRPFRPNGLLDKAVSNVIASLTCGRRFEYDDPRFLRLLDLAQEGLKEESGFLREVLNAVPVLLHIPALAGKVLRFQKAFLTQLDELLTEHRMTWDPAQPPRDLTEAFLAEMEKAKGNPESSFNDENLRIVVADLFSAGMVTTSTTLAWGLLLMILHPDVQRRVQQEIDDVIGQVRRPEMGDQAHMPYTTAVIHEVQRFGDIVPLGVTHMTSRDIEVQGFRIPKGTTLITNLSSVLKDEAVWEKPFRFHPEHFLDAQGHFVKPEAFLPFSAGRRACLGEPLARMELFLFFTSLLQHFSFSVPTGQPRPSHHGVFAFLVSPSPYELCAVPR

CYP1A2 = biological target: T8, CYP1A2 (Homo sapiens, UniProt P05177); test: Time dependent inhibition of human recombinant CYP1A2 coexpressed in Escherichia coli at 50 uM using phenacetin as probe; assay type: ADME; procedure, shortened: as §2
T8 sequence (P05177 whole entry): T5 sequence (P05177 whole entry)

Cytochrome P450 2D6 [13] = biological target: T7, Cytochrome P450 2D6; test: Inhibition of human recombinant CYP2D6 coexpressed in Escherichia coli; assay type: ADME; procedure, shortened: as §3
CYP2D6 = CYP2D6 (Homo sapiens, UniProt P10635); test: Time dependent inhibition of human recombinant CYP2D6 coexpressed in Escherichia coli at 50 uM using bufuralol as probe; assay type: ADME; procedure, shortened: as §2
Sequence of CYP2D6 (P10635 whole entry): as above

CYP2C9 = CYP2C9 (Homo sapiens, UniProt P11712); test: Time dependent inhibition of human recombinant CYP2C9 coexpressed in Escherichia coli at 50 uM using diclofenac as probe; assay type: ADME; procedure, shortened: as §2
Sequence of CYP2C9 (P11712 whole entry): as the sequence (P11712 whole entry, canonical isoform) above

Cytochrome P450 3A4 [14] = biological target: T1, Cytochrome P450 3A4; test: Inhibition of human recombinant CYP3A4 coexpressed in Escherichia coli; assay type: ADME; procedure, shortened: as §3
Cytochrome P450 2C19 [15] = biological target: T4, Cytochrome P450 2C19; test: Inhibition of human recombinant CYP2C19 coexpressed in Escherichia coli; assay type: ADME; procedure, shortened: as §3

SMILES	pKa [1]	Activity (Cytochrome P450 3A4 [3]) [%]	microsomal CLint [4] [µL/min/mg]	inhibition at 50 µM (CYP2C19) [%]	IC50 (Cytochrome P450 2C9 [5]) [µM]	IC50 (Cytochrome P450 2C8 [6]) [µM]	Activity (Cytochrome P450 2C19 [7]) [%]	Activity (Cytochrome P450 1A2 [8]) [%]	Activity (Cytochrome P450 2C8 [9]) [%]	CYP isoform contribution to compound metabolism (Cytochrome P450 2C9 [10]) [%]	inhibition at 50 µM (CYP3A4) [%]	IC50 (Cytochrome P450 1A2 [11]) [µM]	inhibition at 50 µM (CYP2C8) [%]	Activity (Cytochrome P450 2D6 [12]) [%]	inhibition at 50 µM (CYP1A2) [%]	IC50 (Cytochrome P450 2D6 [13]) [µM]	inhibition at 50 µM (CYP2D6) [%]	inhibition at 50 µM (CYP2C9) [%]	IC50 (Cytochrome P450 3A4 [14]) [µM]	IC50 (Cytochrome P450 2C19 [15]) [µM]	also measured
CCOC(=O)N1CCN(Cc2nc(-c3cccc(Cl)c3)no2)CC1	3.4																				logD [2]: 4.8
O=C(NCc1ccncc1)c1nc(CS(=O)(=O)c2ccccc2)no1		99.8	93	< 12	2.2	> 20	0.1	0	0	0.1	42	> 20	< 14	0.1	< 10	9.4	< 11	< 19	14.6	1.3	
O=C(NCc1ccncc1)c1nnc(CS(=O)(=O)c2ccccc2)o1		0	< 5	< 12	1.7	> 20	0	0	0	0	< 7	> 20	< 14	100	< 10	5.7	< 11	< 19	> 20	9.8	
c1cc(-c2noc(C3CCCCC3)n2)ccn1		17.7	83	< 12	17.6	> 20	38	29.5	1.5	4.7	< 7	2.4	< 13	8.6	< 7	10	< 9	< 19	10.2	1.2	
c1cc(-c2nnc(C3CCCCC3)o2)ccn1		11.7	17	13	> 20	> 20	14.8	68.5	1.5	2.4	< 7	> 20	< 14	1.1	< 10	> 20	< 11	< 19	> 20	1.3	
O=C(NC1CCCCC1)c1nc(CS(=O)(=O)c2ccccc2)no1		91.5	50	< 19	> 20	> 20	7.9	0.2	0	0.3	< 7	> 20	< 13	0.1	< 7	> 20	< 9	< 19	> 20	> 20	
O=C(NC1CCCCC1)c1nnc(CS(=O)(=O)c2ccccc2)o1		52.2	< 5	< 12	> 20	> 20	45.4	0	0	0	< 7	> 20	< 13	2.4	< 7	> 20	< 9	< 19	> 20	> 20	
c1ccc(CN2CCN(Cc3nc(-c4ccccc4)no3)CC2)cc1	6.7	92.1	9	< 12		> 20	2.2	1.5	0.9	1	9	> 20	< 13	2.3	< 7	10.2	< 9	< 19	> 20	> 20	logD [2]: 5.1
CN(Cc1nc2ccccc2c(=O)[nH]1)Cc1nc(-c2ccccc2)no1	2.1																				logD [2]: 3.1
CCOC(=O)N1CCN(Cc2nnc(-c3cc(Cl)ccc3F)o2)CC1	3.5																				logD [2]: 3.2
CCOC(=O)N1CCN(Cc2nnc(-c3cccc(Cl)c3)o2)CC1	3.5																				logD [2]: 3.3
